Entries after “also recorded” stand apart in the source; their conditions may differ.

For series [1], the system named is BiP-T229A. The series is described as follows: Fluorescence polarization NR peptide binding. On the set-up: species or system human. The note with it: effect of ATP, WT BiP as positive control. The gist of the method: (§1)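 Human BiP proteins (wild type or variant) were made as Smt3 fusions in E. coli BL21(DE3)Gold. They were purified on HisTrap, cut with Ulp1, run over a second HisTrap, then HiTrap Q and Superdex 200, and stored in 5 mM Hepes-KOH pH7.5, 10 mM KCl. Binding of NR peptide (NRLLLTG) was read by fluorescence polarization across serial protein dilutions. Kd was fitted from binding curves; standard errors come from at least 6 assays on more than two protein purifications.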
(Fluorescence polarisation rises when a labelled molecule tumbles more slowly, as on binding a larger partner.)

For series [2], the system named is BiP SBD-Tev-NR. The series is described as follows: Fluorescence polarization NR peptide binding. Set-up: species or system human. Particulars: SBD with covalently linked NR peptide; WT BiP SBD as positive control. The gist of the method: as §1
Series [3] addresses T1, human BiP (Homo sapiens, UniProt P11021). The series is described as follows: Fluorescence polarization NR peptide binding affinity. Particulars: WT BiP. The method in brief: as §1
In series [4] the target is T2, BiP-PP (G486P/G493P) (Homo sapiens, UniProt P11021, G486P/G493P). The series is described as follows: Fluorescence anisotropy peptide substrate binding kinetics. Particulars: F-NR peptide.
T2 sequence (P11021 25-654 G486P/G493P limits assumed): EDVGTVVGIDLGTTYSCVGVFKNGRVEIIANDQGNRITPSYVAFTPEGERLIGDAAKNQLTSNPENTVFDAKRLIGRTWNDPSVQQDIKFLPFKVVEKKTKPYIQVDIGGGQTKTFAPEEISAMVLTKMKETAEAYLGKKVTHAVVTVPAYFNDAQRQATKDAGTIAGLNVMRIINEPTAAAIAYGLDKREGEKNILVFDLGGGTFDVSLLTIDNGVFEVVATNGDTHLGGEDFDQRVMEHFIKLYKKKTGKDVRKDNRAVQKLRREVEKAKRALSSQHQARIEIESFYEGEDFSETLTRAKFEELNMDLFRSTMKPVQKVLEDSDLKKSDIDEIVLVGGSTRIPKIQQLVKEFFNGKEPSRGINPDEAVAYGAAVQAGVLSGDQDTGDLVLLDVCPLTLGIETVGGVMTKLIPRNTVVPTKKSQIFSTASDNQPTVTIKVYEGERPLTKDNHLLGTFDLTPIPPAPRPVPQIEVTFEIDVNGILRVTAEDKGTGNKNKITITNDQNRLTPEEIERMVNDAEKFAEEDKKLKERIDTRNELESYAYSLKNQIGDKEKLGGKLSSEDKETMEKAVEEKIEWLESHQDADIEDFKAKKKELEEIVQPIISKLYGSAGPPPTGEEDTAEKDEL
For series [5], the target named is T1, human BiP. Described as above.
For series [6], the target named is BiP R532E (Homo sapiens, UniProt P11021, R532E). The series is described as follows: Fluorescence anisotropy NR peptide binding affinity. The note with it: WT BiP as control. The method in brief:
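BiP wild type and mutants were expressed in E. coli BL21(DE3)Gold as Smt3 fusions. Purification was by HisTrap, Ulp1 tag removal, a second HisTrap, HiTrap Q and Superdex 200. Fluorescence polarization/anisotropy binding of NR peptide (NRLLLTG) was measured with serial dilutions of protein, in the presence of ADP or ATP. Kd was calculated from the binding data.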

For series [7], the system named is BiP-L3,4′. The series is described as follows: Fluorescence polarization NR peptide binding. The note with it: L3,4′ modification (TASDNQP→VGG); WT BiP as positive control. On the set-up: species or system human. The method in brief:
as §1

Series [8] relates to isolated SBD of BiP. The series is described as follows: Fluorescence polarization NR peptide binding affinity. Set-up: species or system human. Particulars: isolated SBD vs full-length BiP. The method in brief: as §1
For series [9], the system named is BiP-PP. The series is described as follows: Single-turnover ATPase assay. The class given is biochemical, human. Particulars: single turn-over.
In series [10] the target is T2, BiP-PP (G486P/G493P). The series is described as follows: Fluorescence polarization peptide binding affinity.
For series [11], the target named is F-NR peptide (labelled NR peptide, sequence NRLLLTG). The series is described as follows: fluorescence polarisation.
Series [12] has as its system BiP. The series is described as follows: Single-turnover ATPase assay. It counts as biochemical, human.
For series [13], the system named is DnaK-PP (DnaK-G461P/G468P). The series is described as follows: Single-turnover ATPase assay. The class given is biochemical, E. coli.
The test system of series [14] is DnaK.
Series [15] deals with BiP. The note with it: ref Marcinowski et al., 2011; cited from earlier work.
Series [16] concerns the target T3, BiP SBD-L3,4′ (residues 418-636), the SBD part of SBD-L3,4′-Tev-NR (human, UniProt P11021 418-636, L3,4′ (TASDNQP→VGG)).
T3 sequence (looked up): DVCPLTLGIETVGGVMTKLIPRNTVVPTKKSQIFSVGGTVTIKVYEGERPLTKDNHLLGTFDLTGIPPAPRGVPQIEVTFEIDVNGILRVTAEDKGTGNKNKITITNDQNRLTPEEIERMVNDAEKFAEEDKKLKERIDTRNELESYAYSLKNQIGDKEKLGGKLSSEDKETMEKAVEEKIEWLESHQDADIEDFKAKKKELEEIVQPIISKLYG
The series is described as follows: crystal structure.

T1 sequence (P11021 19-654): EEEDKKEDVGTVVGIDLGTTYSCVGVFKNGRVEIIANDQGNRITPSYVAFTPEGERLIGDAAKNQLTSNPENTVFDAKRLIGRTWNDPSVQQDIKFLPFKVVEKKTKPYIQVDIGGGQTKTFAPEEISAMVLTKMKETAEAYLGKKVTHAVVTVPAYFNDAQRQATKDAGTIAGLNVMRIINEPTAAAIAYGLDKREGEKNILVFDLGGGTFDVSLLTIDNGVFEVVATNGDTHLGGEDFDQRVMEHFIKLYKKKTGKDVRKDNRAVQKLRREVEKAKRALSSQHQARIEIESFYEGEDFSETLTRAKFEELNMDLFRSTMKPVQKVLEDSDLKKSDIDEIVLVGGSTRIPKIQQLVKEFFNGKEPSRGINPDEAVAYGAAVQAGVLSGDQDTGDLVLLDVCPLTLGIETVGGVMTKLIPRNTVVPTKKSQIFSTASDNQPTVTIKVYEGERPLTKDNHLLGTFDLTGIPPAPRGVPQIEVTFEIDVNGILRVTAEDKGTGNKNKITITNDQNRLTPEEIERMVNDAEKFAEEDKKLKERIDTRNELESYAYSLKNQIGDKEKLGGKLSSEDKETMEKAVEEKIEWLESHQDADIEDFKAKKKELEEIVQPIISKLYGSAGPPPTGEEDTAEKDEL
BiP R532E, sequence (P11021 19-654 R532E): as the sequence (P11021 19-654) above, with R514E counted along it

Consider NRLLLTG [NR peptide], for which the “NR peptide binding / affinity, ATP sensitivity” value in series [1] is on record as “binds NR peptide in an ATP-sensitive manner like that of WT BiP; also recorded: significantly reduced affinity for NR peptide in the presence of ATP”. In addition, in [2], the “binding of free NR peptide” value was “Neither BiP SBD-Tev–NR nor SBD-L3,4′-Tev-NR showed appreciable binding; also recorded: completely blocks the binding of free NR peptide”. Further, in series [3] (+ADP), the “binding affinity in the presence of ADP” value was “binding affinity is high”. Moreover, the figures for the “affinity for NR peptide in the presence of ATP” value in [3] (+ATP) and in [6] (+ATP) were “drastically reduced the affinity” and “higher than that of WT BiP”, respectively. In [3] (fluorescence polarization, serial dilutions of BiP), the NR peptide binding result is “binds NR peptide through its SBD and in an ATP-sensitive manner; also recorded: good affinity”. Further, the “binding kinetics in the presence of ADP” value in series [4] was “fast binding kinetics”; in series [5] (WT BiP, +ADP, F-NR peptide), “binding kinetics are slow”. Moreover, the “binding kinetics, both on and off rates, relative to DnaK” value in series [5] (BiP vs DnaK, Fig. S1a,b) is recorded as “much slower than those of DnaK”. Further, the “binding kinetics in the presence of ATP” value in [5] (WT BiP, +ATP, F-NR peptide) is “fast binding kinetics”. For the same molecule, the “affinity for NR peptide in the presence of ADP” value in series [6] (+ADP) was “normal affinity”; in series [10], “reduced affinity”. Moreover, in series [7], the “affinity for NR peptide / NR peptide binding” value is “drastically compromised the NR peptide binding; also recorded: drastically reduced affinity”. In addition, in series [8], the “affinity of isolated SBD for NR peptide” value is listed as “affinity comparable to full-length BiP”. The “stimulation of ATPase activity by NR peptide” value in series [9] is “failed to stimulate the ATPase activity; also recorded: little appreciable stimulation”.
For “human BiP (binding immunoglobulin protein), wild type (from UniProt P11021 19-654) (natural protein)”, in series [11], the Kd relative to that of DnaK turned out to be 2 times lower.

B1: DnaJ: an Hsp40 co-chaperone for DnaK and founding representative of the class I Hsp40s (protein)
chain: MAKQDYYEILGVSKTAEEREIRKAYKRLAMKYHPDRNQGDKEAEAKFKEIKEAYEVLTDSQKRAAYDQYGHAAFEQGGMGGGGFGGGADFSDIFGDVFGDIFGGGRGRQRAARGADLRYNMELTLEEAVRGVTKEIRIPTLEECDVCHGSGAKPGTQPQTCPTCHGSGQVQMRQGFFAVQQTCPHCQGRGTLIKDPCNKCHGHGRVERSKTLSVKIPAGVDTGDRIRLAGEGEAGEHGAPAGDLYVQVQVKQHPIFEREGNNLYCEVPINFAMAALGGEIEVPTLDGRVKLKVPGETQTGKLFRMRGKGVKSVRGGAQGDLLCRVVVETPVGLNERQKQLLQELQESFGGPTGEHNSPRSKSFFDGVKKFFDDLTR
For the molecule B1, the “stimulation of ATPase activity by DnaJ” value in [12] (compared with ERdj3) was “stimulated BiP although to less extend as ERdj3”; in series [13] (DnaK-PP, single turn-over), “significant stimulation; also recorded: stimulates the ATPase rate of DnaK-PP drastically; also recorded: stimulated DnaK-PP significantly”; in series [9], “Neither ERdj3 (d) nor DnaJ (f) showed appreciable stimulation; also recorded: failed to stimulate BiP-PP appreciably”. Also, the “stimulation of ATPase rate by DnaJ relative to WT DnaK” value in [13] (DnaK-PP vs WT DnaK) is given as “about two thirds of that of WT”. The “fold of stimulation of ATPase rate by DnaJ” value in series [14] (DnaJ at 0.4 μM, intrinsic ATPase activity set as 1) was approximately 60 fold.

B2: ERdj3: an abundant class I Hsp40 in ER, proposed to be an Hsp40 for BiP (protein)
chain: GRDFYKILGVPRSASIKDIKKAYRKLALQLHPDRNPDDPQAQEKFQDLGAAYEVLSDSEKRKQYDTYGEEGLKDGHQSSHGDIFSHFFGDFGFMFGGTPRQQDRNIPRGSDIIVDLEVTLEEVYAGNFVEVVRNKPVARQAPGKRKCNCRQEMRTTQLGPGRFQMTQEVVCDECPNVKLVNEERTLEVEIEPGVRDGMEYPFIGEGEPHVDGEPGDLRFRIKVVKHPIFERRGDDLYTNVTISLVESLVGFEMDITHLDGHKVHISRDKITRPGAKLWKKGEGLPNFDNNNIKGSLIITFDVDFPKEQLTEEAREGIKQLLKQGSVQKVYNGLQGY
B2: the “fold of stimulation of ATPase activity by ERdj3” value in series [12] (ERdj3 at 4 μM, intrinsic ATPase activity set as 1) is reported as “more than 20 fold”. Further, the “stimulation of ATPase activity by ERdj3” value is recorded as “significant stimulation; also recorded: significant stimulation on DnaK-PP although to less extend than that of DnaJ; also recorded: stimulated DnaK-PP significantly” in series [13] (DnaK-PP, single turn-over); “stimulated DnaK’s ATPase activity robustly” in series [14] (single turn-over); “Neither ERdj3 (d) nor DnaJ (f) showed appreciable stimulation; also recorded: failed to show any appreciable stimulation” in [9]. In addition, the “interaction of ERdj3 with BiP in the presence of ADP” value in series [15] is “significant interaction with BiP in the presence of ADP”.
In the case of NRLLLTG [NR peptide (sequence NRLLLTG), unlabelled], the binding result in series [16] is listed as “binds”.

The values above are taken from PMC4680848 (Structure (London, England : 1993), 2015).
